Source: ChEMBL document CHEMBL1759881, “Synthesis and anti-inflammatory activity of ent-kaurene derivatives” (Eur J Med Chem, 2011)

How the values were obtained:
[1] = Cytotoxicity against LPS-stimulated mouse RAW264.7 cells assessed as cell viability at 1 to 25 uM pretreated for 15 mins before LPS challenge measured after 24 hrs by MTT assay; format: cell-based; settings: LPS-stimulated RAW264.7 cells, read-out: Activity
How it was run: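 RAW 264.7 cells plated at 10⁵ cells/well, treated with compound at 1–25 in the presence of LPS 250 ng/ml for 24 h. MTT then added for 4 h at 37 °C, formazan extracted in DMSO, absorbance read at 540 nm. Viability expressed relative to untreated controls. Triplicate wells, at least three independent experiments.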

RAW264.7 = assay: Antiinflammatory activity in mouse RAW264.7 cells assessed as inhibition of LPS-induced nitric oxide release pretreated for 15 mins before LPS challenge measured after 24 hrs by Griess method; format: functional, cell-based
How it was run: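 RAW 264.7 cells pre-incubated 15 min with compound (1–25 range in the table; 1, 5, 10, 25, 50 for dose-response) or DMSO vehicle, then LPS 250 ng/ml for 24 h. Nitrite in supernatant measured by Griess reagent, absorbance at 548 nm against NaNO2 standard. IC50 is the concentration giving 50% inhibition of NO release. Means ± SD of three independent experiments in triplicate.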

SMILES	viability at 24 h, up to 25 µM [1]	IC50 (RAW264.7)	inhibition (RAW264.7)
COC(=O)[C@]1(C)CCC[C@@]2(C)C3=CC[C@@H]4C[C@@]3(CC[C@H]12)C[C@H]4C	95%	> 25 µM	–
COC(=O)[C@]1(C)CCC[C@@]2(C)[C@@H]3CC[C@@H]4C[C@@]3(CC[C@@H]21)C[C@@]41COS(=O)O1 (stereo partly specified)	95%	17 µM	–
C[C@@]1(CO)CCC[C@]2(C)[C@@H]1CC[C@@]13C[C@@H](CC[C@H]12)[C@@](C)(O)C3	95%	> 25 µM	–
COC(=O)[C@]1(C)CCCC2(C)[C@@H]3CC[C@@H]4C[C@@]3(CC[C@@H]21)C[C@]41CO1 (stereo partly specified)	90%	> 25 µM	–
C[C@@]12CCC[C@@](C)(C(=O)OCc3ccccc3)[C@H]1CC[C@]13CC(=O)O[C@H](CC[C@H]12)C3	50%	> 25 µM	–
COC(=O)[C@]1(C)CCC[C@@]2(C)[C@@H]3CC[C@@H]4C[C@]3(C=C4C)CC[C@@H]21	100%	> 25 µM	–
C=C1[C@@H]2CC[C@H]3[C@]4(C)CCC[C@@](C)(C(=O)Nc5ccccc5)[C@H]4CC[C@]3(C2)[C@H]1OC(C)=O	85%	> 25 µM	–
COC(=O)[C@]1(C)CCC[C@@]2(C)[C@@H]3CC[C@@H]4C[C@@]3(CC[C@@H]21)C[C@]4(C)Cl	82%	> 25 µM	–
COC(=O)[C@]1(C)CCC[C@@]2(C)[C@@H]3CC[C@@H]4C[C@@]3(CC[C@@H]21)C[C@H]4C [DIHYDRO KAURENOIC ACID METHYL ESTER]	72%	> 25 µM	–
COC(=O)[C@]1(C)CCC[C@]2(C)[C@@H]1CC[C@@]13C[C@@H](C[C@@H]4O[C@@]412)[C@]1(CO1)C3	99%	> 25 µM	–
C=C1[C@H]2CC3=C([C@H](C2)[C@@H]1O)[C@]1(C)CCC[C@@](C)(C(=O)OC)[C@H]1CC3	30%	> 25 µM	–
C=C1C[C@@]23CC[C@@H]4[C@](C)(C(=O)OC)CCC[C@@]4(C)C2=CC[C@@H]1C3 [GRANDIFLORENIC ACID METHYL ESTER]	100%	5 µM	Dose-dependent effect
C=C1C[C@@]23CC[C@@H]4[C@](C)(COC(C)=O)CCC[C@@]4(C)C2=CC[C@@H]1C3	90%	10 µM	–
COC(=O)[C@]1(C)CCC[C@@]2(C)[C@@H]3CC[C@@H]4C[C@@]3(CC[C@@H]21)[C@H]1O[C@@]41C	95%	14 µM	–
C=C1C[C@@]23CC[C@H]4[C@@](C)(CCC[C@@]4(C)C(=O)OCc4ccccc4)[C@@H]2CC[C@@H]1C3 [KAURENOIC ACID BENZYL ESTER]	46%	> 25 µM	–
COC(=O)[C@]1(C)CCC[C@@]2(C)[C@@H]3CC[C@@H]4C[C@@]3(CC[C@@H]21)[C@@H](O)C4=O	95%	> 25 µM	–
COC(=O)[C@]1(C)CCC[C@@]2(C)[C@@H]3CC[C@@H]4C[C@@]3(CC[C@@H]21)C[C@]4(C)O	52%	25 µM	–
C=C1C[C@@]23CC[C@@H]4[C@](C)(COC(C)=O)CCC[C@@]4(C)[C@@H]2CC[C@@H]1C3	99%	12 µM	–
C[C@@]12CCC[C@@](C)(C(=O)OC[Si](C)(C)C)[C@H]1CC[C@]13CC(=O)O[C@H](CC[C@H]12)C3	95%	5 µM	Dose-dependent effect
COC(=O)[C@]1(C)CCC[C@@]2(C)[C@@H]3CC[C@@H]4C[C@@]3(CC[C@@H]21)CC4=O	98%	> 25 µM	–
C=C1[C@@H]2CC=C3[C@@](CC[C@@H]4[C@](C)(C(=O)OC)CCC[C@@]34C)(C2)[C@H]1O	67%	> 25 µM	–
C=C1[C@@H]2CC[C@H]3[C@]4(C)CCC[C@@](C)(C(=O)OC)[C@H]4CC[C@]3(C2)[C@H]1OC(=O)CCCCCCCCCCC	95%	> 25 µM	–
C=C1C[C@@]23CC[C@@H]4[C@](C)(CO)CCC[C@@]4(C)[C@@H]2CC[C@@H]1C3	80%	10 µM	–
COC(=O)[C@]1(C)CCC[C@@]2(C)C3=CC[C@@H]4C[C@@]3(CC[C@H]12)C[C@]4(O)COC(=O)c1ccco1	99%	10 µM	–
COC(=O)[C@]1(C)CCC[C@@]2(C)[C@@H]3CC[C@@H]4C[C@@]3(CC[C@@H]21)C(=O)OC4=O	95%	> 25 µM	–

SMILES	viability at 24 h, up to 25 µM [1]	IC50 (RAW264.7)	inhibition (RAW264.7)
C=C1C[C@@]23CC[C@H]4[C@@](C)(CCC[C@@]4(C)C(=O)OC)[C@@H]2CC[C@@H]1C3 [KAURENOIC ACID METHYL ESTER]	90%	25 µM	–
C=C1C[C@@]23CC[C@H]4[C@@](C)(CCC[C@@]4(C)C(=O)O)[C@@H]2CCC1C3 (single isomer, unassigned) [KAURENOIC ACID]	70%	> 25 µM	–
COC(=O)[C@]1(C)CCC[C@@]2(C)[C@@H]3CC[C@@H]4C[C@@]3(CC[C@@H]21)C[C@H]4/C=N/O	25%	> 25 µM	–
C=C1C(=O)[C@@]23CC[C@@H]4[C@](C)(C(=O)OC)CCC[C@@]4(C)C2=CC[C@@H]1C3	50%	10 µM	–
C=C1C[C@@]23CC[C@@H]4[C@](C)(CO)CCC[C@@]4(C)C2=CC[C@@H]1C3	50%	> 25 µM	–
COC(=O)[C@]1(C)CCC[C@@]2(C)[C@@H]3CC[C@@H]4C[C@@]3(CC[C@@H]21)[C@@H](OC(C)=O)C4=O	99%	> 25 µM	–
COC(=O)[C@]1(C)CCC[C@@]2(C)[C@@H]3CC[C@@H]4C[C@@]3(CC[C@@H]21)C[C@]4(C)OC	90%	> 25 µM	–
COC(=O)[C@]1(C)CCC[C@@]2(C)C3=CC[C@@H]4C[C@]3(C=C4C=O)CC[C@H]12	18%	25 µM	–
C[C@@]12CCC[C@@](C)(C(=O)OCc3ccccc3)[C@H]1CC[C@]13CC(=O)[C@H](CC[C@H]12)C3	95%	12 µM	–
C=C1[C@@H]2CC[C@H]3[C@]4(C)CCC[C@@](C)(C(=O)OC)[C@H]4CC[C@]3(C2)[C@H]1O	97%	5 µM	Dose-dependent effect
C=C1[C@@H]2CC[C@H]3[C@]4(C)CCC[C@@](C)(C(=O)OC)[C@H]4CC[C@]3(C2)[C@H]1OC(C)=O	40%	> 25 µM	–
C=C1C[C@@]23CC[C@@H]4[C@](C)(C(=O)OCc5ccccc5)CCC[C@@]4(C)C2=CC[C@@H]1C3 [GRANDIFLORENIC ACID BENZYL ESTER]	23%	> 25 µM	–
C=C1C(=O)[C@@]23CC[C@H]4[C@@](C)(CCC[C@@]4(C)C(=O)OC)[C@@H]2CC[C@@H]1C3	32%	4 µM	–
COC(=O)[C@]1(C)CCC[C@@]2(C)[C@@H]3CC[C@@H]4C[C@@]3(CC[C@@H]21)C[C@@]4(O)CO	69%	5 µM	–
C=C1C[C@@]23CC[C@@H]4C(C)(C(=O)O)CCC[C@@]4(C)C2=CC[C@@H]1C3 (stereo partly specified)	90%	15 µM	–
COC(=O)[C@]1(C)CCC[C@@]2(C)[C@@H]3CC[C@@H]4C[C@]3(C=C4C=O)CC[C@@H]21	76%	5 µM	–
COC(=O)[C@]1(C)CCC[C@@]2(C)C3=CC[C@@H]4C[C@@]3(CC[C@H]12)C[C@]4(O)CO	35%	> 25 µM	–
COC(=O)[C@]1(C)CCC[C@@]2(C)[C@@H]3CC[C@@H]4C[C@]3(C=C4/C=N/O)CC[C@@H]21	99%	> 25 µM	–
C=C1[C@@H]2CC=C3[C@@](CC[C@@H]4[C@](C)(C(=O)OC)CCC[C@@]34C)(C2)[C@H]1OC(C)=O	50%	> 25 µM	–
C=C1[C@@H]2CC[C@H]3[C@]4(C)CCC[C@@](C)(C(=O)O)[C@H]4CC[C@]3(C2)[C@H]1OC(C)=O	58%	> 25 µM	–
COC(=O)[C@]1(C)CCCC2(C)[C@@H]3CC[C@@H]4C[C@@]3(CC[C@@H]21)C[C@@]41CO1 (stereo partly specified)	66%	> 25 µM	–
C=C1C[C@@]23CC[C@H]4[C@@](C)(CCC[C@@]4(C)C(=O)OC[Si](C)(C)C)[C@@H]2CC[C@@H]1C3	95%	> 25 µM	–
COC(=O)[C@]1(C)CCC[C@@]2(C)[C@@H]3CC[C@@H]4C[C@@]3(CC[C@@H]21)C[C@H]4C=O	90%	> 25 µM	–
C=C1C[C@@]23CC[C@@H]4[C@](C)(COS(=O)OC[C@]5(C)CCC[C@]6(C)[C@@H]5CC[C@]57CC(=C)[C@H](CC[C@H]56)C7)CCC[C@@]4(C)[C@@H]2CC[C@@H]1C3	99%	> 25 µM	–
